Laboratory results taken from PMC3377336 (EMBO Molecular Medicine, 2010).
Where a name gives a salt, the structure may show the parent alone. Read-outs that look alike come from different tables or passages of the source.

Legend:
NB TICs [1] = assay: Sphere-formation secondary assay, NB TICs; type: cell-based, human; settings: for Fold difference in potency (EC50, sphere formation) NB TICs vs SKPs: text and legends
NB67 cells [2] = test system: NB67 cells
NB67 cells [3] = assay: Secondary assay on NB67 TICs; settings: same patient as NB12, 2 years later
NB12 xenograft tumours [4] = assay: NB12 xenograft tumours in NOD/SCID mice; type: in vivo; settings: 14 days
[5] = test system: p70S6K and S6RP phosphorylation; assay: Immunoblot of mTOR target proteins; type: cell-based, human; settings: 50 nM, 1 h
SKPs = assay: Sphere-formation secondary assay, SKPs; type: cell-based, human; settings: up to doses of 1 µM
SH-SY5Y cells = assay: alamarBlue dose-response assay; type: cell-based, human; settings: serial dilutions, alamarBlue day 6, read day 7
SK-N-AS cells = assay: alamarBlue dose-response assay; type: cell-based, human; settings: serial dilutions, alamarBlue day 6, read day 7
NB88R2 xenograft tumours = NB88R2 xenograft tumours in NOD/SCID mice; type: in vivo; settings: NB88 tumours; 3 mg/kg IP daily, 14 days
SMS-KCNR cells = assay: Sphere-formation secondary assay, SMS-KCNR; type: cell-based, human; settings: up to doses of 1 µM
NB TICs [6] = assay: Apoptosis: nuclear morphology, sub-2n DNA content, cleaved PARP; type: cell-based, human; settings: 50 nM rapamycin
Procedure, shortened: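 NB12 cells (40,000) on lysine/laminin-coated chamber slides, treated in duplicate 24 h after plating, then fixed with 4% paraformaldehyde and 0.5 µg/ml Hoechst 33342; nuclei counted in 15 random fields. For DNA content and blots, 200,000 NB TICs per 25 cm2 flask were treated 48 h post-plating. Cells were ethanol-fixed, RNaseA/propidium iodide 1 h 37 °C, flow cytometry. NP-40 lysates were immunoblotted for cleaved PARP.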

NB12 xenograft tumours [7] = assay: Sphere formation of cells re-isolated from treated NB12 xenograft tumours; type: in vivo, NOD/SCID mice; settings: dissociated tumours, methylcellulose, 10 days; 3 mg/kg IP daily
NB12 TICs = assay: Cell viability by trypan blue exclusion; type: cell-based, human; settings: 50 nM rapamycin

Structure (SMILES): COc1ccc2c(c[n+](C)c3c4cc5c(cc4ccc23)OCO5)c1OC [Chelerythrine chloride]
- Selective cytotoxicity for NB TICs (PKC inhibitors) (NB TICs [1]; sphere formation, NB TICs vs SKPs): selectively cytotoxic

Structure (SMILES): COc1cc2c(c(OC)c1OC)-c1ccc(OC)c(=O)cc1[C@@H](NC(C)=O)CC2 [Colchicine]
- Cytotoxicity to NB67 cells (NB67 cells [2]): not cytotoxic

Structure (SMILES): CO[C@H]1C=C[C@@]23c4cc5c(cc4CN(C[C@@H]2O)[C@H]3C1)OCO5 [Crinamine]
- Fold difference in potency (EC50, sphere formation) NB TICs vs SKPs (NB TICs [1]): > 50 fold

Structure (SMILES): C=C1C(=O)O[C@H]2[C@H]1CC/C(C)=C/CC[C@@]1(C)O[C@@H]21 [Parthenolide]
- Fold difference in potency (EC50, sphere formation) NB TICs vs SKPs (NB TICs [1]): 3-50 fold

Structure (SMILES): COc1cc([C@@H]2c3cc4c(cc3[C@H](O)[C@H]3COC(=O)[C@H]23)OCO4)cc(OC)c1OC [Podophyllotoxin]
- Cytotoxicity to NB67 cells (NB67 cells [2]): not cytotoxic

Structure (SMILES): CCN(CC)CCCC(C)Nc1c2ccc(Cl)cc2nc2ccc(OC)cc12 (stereo not drawn) [Quinacrine dihydrochloride]
- Fold difference in potency (EC50, sphere formation) NB TICs vs SKPs (NB TICs [1]): 3-50 fold

Structure (SMILES): COc1cc([C@@H]2c3cc4c(cc3[C@@H](O[C@@H]3O[C@@H]5CO[C@@H](c6cccs6)O[C@H]5[C@H](O)[C@H]3O)[C@H]3COC(=O)[C@H]23)OCO4)cc(OC)c1O [Teniposide]
- Fold difference in potency (EC50, sphere formation) NB TICs vs SKPs (NB TICs [1]): > 10 fold

Structure (SMILES): CC[C@]1(O)C[C@@H]2CN(CCc3c([nH]c4ccccc34)[C@@](C(=O)OC)(c3cc4c(cc3OC)N(C)[C@H]3[C@@](O)(C(=O)OC)[C@H](OC(C)=O)[C@]5(CC)C=CCN6CC[C@]43[C@@H]65)C2)C1 [Vinblastine sulfate]
- Cytotoxicity to NB67 cells (NB67 cells [3]): not cytotoxic
- Reduction of tumour weight relative to vehicle-treated controls (NB12 xenograft tumours [4]; 0.25 mg/kg IP daily): 43.4%
- Fold difference in potency (EC50, sphere formation) NB TICs vs SKPs (NB TICs [1]): > 10 fold

Structure (SMILES): CC[C@]1(O)C[C@H]2CN(CCc3c([nH]c4ccccc34)[C@@](C(=O)OC)(c3cc4c(cc3OC)N(C=O)[C@H]3[C@@](O)(C(=O)OC)[C@H](OC(C)=O)[C@]5(CC)C=CCN6CC[C@]43[C@@H]65)C2)C1 [Vincristine sulfate]
- Cytotoxicity to NB67 cells (NB67 cells [3]): not cytotoxic

Structure (SMILES): CO[C@H]1C[C@@H]2CC[C@@H](C)[C@@](O)(O2)C(=O)C(=O)N2CCCC[C@H]2C(=O)O[C@H]([C@H](C)C[C@@H]2CC[C@@H](O)[C@H](OC)C2)CC(=O)[C@H](C)/C=C(\C)[C@@H](O)[C@@H](OC)C(=O)[C@H](C)C[C@H](C)/C=C/C=C/C=C/1C [rapamycin]
- Phosphorylation of p70S6K and S6RP [5]: rapidly inhibited
- Effect on sphere formation of SKPs (SKPs): little effect
- Reduction of tumour weight relative to vehicle-treated controls (NB12 xenograft tumours [4]; 3 mg/kg IP daily): 82.6%
- Sensitivity of SH-SY5Y cells, alamarBlue assay (SH-SY5Y cells): not effective
- Sensitivity of SK-N-AS cells, alamarBlue assay (SK-N-AS cells): not effective
- Reduction of tumour weight relative to vehicle-treated controls (NB88R2 xenograft tumours): 74.0%
- Effect on sphere formation of SMS-KCNR cells (SMS-KCNR cells): little effect
- Apoptosis in NB12 and NB122R cells (NB TICs [6]): induced features of apoptosis
- Reduction of sphere-forming ability in treated tumours (NB12 xenograft tumours [7]): 7.75 fold
- Time to decrease of cell viability (trypan blue exclusion) (NB12 TICs): 24 h
